What was measured:
[1] = Inhibition of HIV1 reverse transcriptase 41L/67N/70R/184V/210W/215Y mutant by heteropolymeric DNA polymerase assay; parameters: species or system Human immunodeficiency virus 1
How it was run: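 Purified p66/p51 HIV-1 RT, or p66 homodimer for 65R, at 30–100 pM (about 1.5–4.5 mU/well). Plate-bound 18-mer DNA primer on a 50-base 5′-A12-(GTCA)5-3′ DNA template. dATP, dGTP, dCTP and BrdUTP at 1.0 μM each, no ATP. Buffer: HEPES 50 mM pH 7.3, 10 mM MgCl2. Incubation 180 min at 33°C, NaOH dehybridization, anti-BrdU-AP tracer, A405. IC50 from seven inhibitor concentrations, at least two experiments in duplicate.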

[2] = Inhibition of HIV1 reverse transcriptase 41L/69S-SG/210W/215Y mutant in presence of 5'-A12-(GACT)5-3' by heteropolymeric DNA polymerase assay
[3] = biological target: HIV1 RT 41L/69S-SG/210W/215Y mutant (HIV-1); experiment: Inhibition of HIV1 reverse transcriptase 41L/69S-SG/210W/215Y mutant in presence of 3.2 mM ATP by prA/odT assay
[4] = tested on: Human immunodeficiency virus 1; experiment: Activity of HIV1 reverse transcriptase wild type HXB2(a) in presence of 3.2 mM ATP by prA/odT assay
How it was run: (§1)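 Buffer is HEPES 50 mM pH 7.3 with MgCl2 10 mM, Triton X-100 0.5% and BSA 0.1 mg/ml. RT 4–12 pM/well, 33°C for 180 min, no NaOH step. Km obtained as the mean of at least two runs done in duplicate.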

[5] = tested on: Human immunodeficiency virus 1; experiment: Activity of HIV1 reverse transcriptase 41L/69S-SG/210W/215Y mutant in presence of 3.2 mM ATP by prA/odT assay
[6] = tested on: Human immunodeficiency virus 1; experiment: (§2) Activity of HIV1 reverse transcriptase wild type HXB2(b) in presence of 3.2 mM ATP by prA/odT assay; how it was run: as §1
[7] = tested on: Human immunodeficiency virus 1; experiment: (§3) Activity of HIV1 reverse transcriptase 41L/67N/70R/215Y/219Q mutant in presence of 3.2 mM ATP by prA/odT assay
How it was run: (§4)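 Buffer: 50 mM HEPES pH 7.3, 10 mM MgCl2, 0.5% Triton X-100, 0.1 mg/ml BSA. Incubation 180 min at 33°C. Product detected with AP-conjugated anti-BrdU at 405 nm. […] Ki from four inhibitor levels. At least two experiments in duplicate.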

[8] = tested on: Human immunodeficiency virus 1; experiment: (§5) Activity of HIV1 reverse transcriptase 41L/67N/70R/210W/215Y mutant in presence of 3.2 mM ATP by prA/odT assay; how it was run: as §4
[9] = Activity of HIV1 reverse transcriptase 41L/69S-SG/210W/215Y mutant in presence of 3.2 mM ATP by prA/odT assay
[10] = as §2; parameters: species or system Human immunodeficiency virus 1; how it was run: as §1
[11] = as §3; parameters: species or system Human immunodeficiency virus 1; how it was run: as §4
[12] = as §5; parameters: species or system Human immunodeficiency virus 1; how it was run: as §4

Structure (SMILES)	IC50 [1] [nM]	IC50 [2] [nM]	Ki [3] [nM]	Km [4] [µM]	Km [5] [µM]	Km [6] [µM]	Km [7] [µM]	Km [8] [µM]	Km [9] [µM]	Km [10] [µM]	Km [11] [µM]	Km [12] [µM]
C[C@H](Cn1cnc2c(N)ncnc21)OCP(=O)(O)OP(=O)(O)OP(=O)(O)O	1400	17000	–	–	–	–	–	–	–	–	–	–
Cc1cn([C@H]2CO[C@@H](COP(=O)(O)OP(=O)(O)OP(=O)(O)O)O2)c(=O)[nH]c1=O	160	780	59	0.32	0.5	0.24	0.42	0.51	–	–	–	–
Cc1cn([C@H]2C[C@H](N=[N+]=[N-])[C@@H](COP(=O)(O)OP(=O)(O)OP(=O)(O)O)O2)c(=O)[nH]c1=O [ZIDOVUDINE TRIPHOSPHATE]	–	–	–	–	–	–	–	–	0.53	0.29	0.49	0.43

— ChEMBL document CHEMBL1143844, “Biochemical studies on the mechanism of human immunodeficiency virus type 1 reverse transcriptase resistance to 1-(beta-D-dioxolane)thymine triphosphate” (Antimicrob Agents Chemother, 2007)
